Assay type in all cases: cell-based
The target of experiment [1] is T1, Neuronal acetylcholine receptor subunit alpha-7 (Homo sapiens, UniProt P36544). Kind of experiment: Displacement of [125I]alpha-bungarotoxin from human alpha-7 nAChR expressed in SH-SY5Y cells. The procedure, abridged:
(§1)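 Membrane homogenates from a clonal cell line stably expressing human α7 nAChR. Radioligand was [125I]α-bungarotoxin at 0.2 nM in 140 mM NaCl, 1 mM EDTA, 50 mM Tris-HCl, pH 7.4. Nonspecific binding was defined with 10 μM nicotine. Ki came from non-linear regression fits by Cheng-Prusoff. Mean ± SEM of four experiments, triplicate samples, from at least two membrane preparations.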
In general terms: Displacement assays read how much labelled ligand stays bound in the presence of the test substance.

The target in experiment [2] is Neuronal acetylcholine receptor; alpha4/beta2 (Homo sapiens, UniProt P17787+P43681). Kind of experiment: Displacement of [3H]cytisine from human alpha-4-beta-2 nAChR expressed in SH-EP1 cells. An outline of the steps:
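Radioligand displacement used membrane homogenates from a clonal cell line stably expressing human α4β2 nAChR. [3H]cytisine was at 1 nM in saline of 120 mM NaCl, 5 mM KCl, 1 mM MgCl2, 2.5 mM CaCl2, 50 mM Tris, pH 7.0. Nonspecific binding was defined with 10 μM nicotine. Ki was obtained from regression fits by Cheng-Prusoff. Mean ± SEM of four experiments in triplicate.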

Experiment [3] deals with T1, Neuronal acetylcholine receptor subunit alpha-7. Kind of experiment: Inhibition of 0.2 nM [125I]alpha-bungarotoxin binding to human alpha-7 nAChR expressed in SH-SY5Y cells. The procedure, abridged:
as §1

A word on the IC50: it is the concentration at which inhibition is half-maximal. Higher therefore signals weaker potency in that assay. What is called Ki is a measure of affinity in units of concentration, obtained from inhibition or displacement. As usually defined, the inhibition is how much of the control response was suppressed. A low value points to a response near the control.

Chain of Neuronal acetylcholine receptor; alpha4/beta2 (P17787 whole entry): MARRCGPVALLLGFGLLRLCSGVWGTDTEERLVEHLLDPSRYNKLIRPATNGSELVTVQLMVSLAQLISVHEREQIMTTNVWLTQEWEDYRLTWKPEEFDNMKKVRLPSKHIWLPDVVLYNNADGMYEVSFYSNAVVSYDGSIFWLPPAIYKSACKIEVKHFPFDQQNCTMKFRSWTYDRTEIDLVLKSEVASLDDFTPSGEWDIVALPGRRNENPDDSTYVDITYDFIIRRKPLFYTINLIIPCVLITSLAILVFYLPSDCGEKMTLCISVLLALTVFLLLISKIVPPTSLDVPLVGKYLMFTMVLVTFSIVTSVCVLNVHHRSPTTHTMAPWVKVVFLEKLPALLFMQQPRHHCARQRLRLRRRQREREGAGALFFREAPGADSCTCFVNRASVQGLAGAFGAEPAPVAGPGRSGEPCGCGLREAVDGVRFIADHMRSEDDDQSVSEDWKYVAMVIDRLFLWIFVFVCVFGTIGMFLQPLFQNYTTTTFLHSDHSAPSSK
Chain of Neuronal acetylcholine receptor; alpha4/beta2 (P43681 whole entry): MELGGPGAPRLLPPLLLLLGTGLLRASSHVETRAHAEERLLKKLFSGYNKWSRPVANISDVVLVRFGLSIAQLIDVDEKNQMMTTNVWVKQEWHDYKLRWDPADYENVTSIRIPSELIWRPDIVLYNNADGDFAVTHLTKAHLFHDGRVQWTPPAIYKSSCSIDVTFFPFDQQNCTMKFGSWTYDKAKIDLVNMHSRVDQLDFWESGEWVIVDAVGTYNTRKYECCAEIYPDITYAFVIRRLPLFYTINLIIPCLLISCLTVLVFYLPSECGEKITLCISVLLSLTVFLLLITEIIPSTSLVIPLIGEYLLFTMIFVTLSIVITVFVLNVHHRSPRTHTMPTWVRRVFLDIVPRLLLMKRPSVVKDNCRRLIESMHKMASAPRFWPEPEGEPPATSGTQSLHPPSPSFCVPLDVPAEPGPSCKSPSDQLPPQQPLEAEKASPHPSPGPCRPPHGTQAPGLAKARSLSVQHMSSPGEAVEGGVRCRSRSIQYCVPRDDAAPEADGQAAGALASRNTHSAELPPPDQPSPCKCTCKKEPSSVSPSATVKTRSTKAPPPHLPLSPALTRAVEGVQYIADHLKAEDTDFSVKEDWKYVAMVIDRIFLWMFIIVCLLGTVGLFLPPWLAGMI
T1 sequence (P36544 whole entry): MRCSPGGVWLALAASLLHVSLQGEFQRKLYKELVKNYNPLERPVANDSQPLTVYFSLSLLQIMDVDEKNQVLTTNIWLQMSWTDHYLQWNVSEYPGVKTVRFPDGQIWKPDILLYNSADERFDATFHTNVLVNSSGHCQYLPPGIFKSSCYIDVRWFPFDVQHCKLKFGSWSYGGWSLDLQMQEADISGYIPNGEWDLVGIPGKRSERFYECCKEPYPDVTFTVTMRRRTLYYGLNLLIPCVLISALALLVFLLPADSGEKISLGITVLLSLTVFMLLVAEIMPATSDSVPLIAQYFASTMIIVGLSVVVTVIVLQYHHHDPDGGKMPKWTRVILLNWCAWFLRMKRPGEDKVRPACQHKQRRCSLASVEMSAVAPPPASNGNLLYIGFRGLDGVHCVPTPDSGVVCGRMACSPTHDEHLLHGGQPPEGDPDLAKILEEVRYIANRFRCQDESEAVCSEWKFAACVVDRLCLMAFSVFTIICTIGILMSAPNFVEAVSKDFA

Turning to `COc1cc2c(cc1OC)-c1c(OC)c(OC)cc3c1[C@H](C2)[N+](C)(C)CC3` [GLAUCINE METHIODIDE], in experiment [1], the IC50 came to 21 µM and affinity was put at a Ki of 18 µM. In experiment [2], this compound returned an IC50 of 34 µM and a Ki of 10 µM.
Taken in the same sequence, the figures for `COc1cc2c(cc1O)C[C@H]1c3c(cc(OC)c(OC)c3-2)CC[N+]1(C)C` were 12 µM, 10 µM, 3 µM and 0.91 µM.
Taken in the same sequence, the figures for `COc1cc2c(cc1O)C[C@H]1c3c(cc(O)c(OC)c3-2)CCN1C` [BOLDINE] were 81 µM, 67 µM, 10 µM and 3 µM.
Taken in the same sequence, the figures for `COc1cc2c(cc1OC)-c1c(OC)c(O)cc3c1[C@H](C2)[N+](C)(C)CC3` [PREDICENTRINE METHIODIDE] were 27 µM, 21 µM, 3.2 µM and 0.97 µM.
Take `COc1cc2c(cc1O)C[C@H]1c3c(c(Br)c(O)c(OC)c3-2)CCN1C` [3-BROMOBOLDINE]: the inhibition in experiment [3] was 91%. Also, in experiment [1], the IC50 amounted to 100 µM and the Ki was 83 µM. In experiment [2], this compound showed an IC50 of 99 µM and a Ki of 30 µM.
Turning to `COc1cc2c(cc1O)C[C@H]1c3c(cc(O)c(OC)c3-2)CC[N+]1(C)C` [BOLDINE METHIODIDE], the results for the IC50 in experiment [1] and in experiment [2] were 18 µM and 8.2 µM, respectively. The Ki in experiment [1] was 15 µM; in experiment [2], 2.5 µM.
On to `COc1cc2c(c(Br)c1O)C[C@H]1c3c(c(Br)c(O)c(OC)c3-2)CCN1C`, for which the inhibition in experiment [3] came to 85%. Also, in experiment [1], the IC50 came to 114 µM and the affinity, expressed as Ki, was 95 µM. Also, in experiment [2], the IC50 came out at 101 µM and affinity was put at a Ki of 31 µM.

Values taken from ChEMBL document CHEMBL1143040, “Aporphine metho salts as neuronal nicotinic acetylcholine receptor blockers” (Bioorg Med Chem, 2007).
